Screens from PubChem BioAssay.
PG9 Ab binder = small molecules binding HIV-1 gp120 antibody PG9; inhibition, % at 6.7 µM; TR-FRET gp120-PG9 antibody binding; 360,000 compounds, 0.43% hits; in the data active means inhibition above about 8.5%
NR1D1 modulator = modulators of human Rev-erb alpha DNA binding; P20393; Rev-erbα–FITC-DNA binding, fluorescence polarization, 90 min; activity, % at 10 µM; 370,000 compounds, 0.79% hits;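 active means activity above about 14%, limit read from the data; passing the limit was not always enough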
NR2E3 ag-1 = activates human photoreceptor nuclear receptor NR2E3. Q9Y5X4. GST-NR2E3/biotin-RetCOR TR-FRET, 1536-well. inhibition of corepressor binding, % at 4.78 µM. 320,000 compounds, 0.12% hits. AID 2300;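 active means percent inhibition above the cutoff of mean plus 3 SD of all tested compounds, set per screening campaign, cut at about 20% in these data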
Target sequence (Q9Y5X4 whole entry, looked up): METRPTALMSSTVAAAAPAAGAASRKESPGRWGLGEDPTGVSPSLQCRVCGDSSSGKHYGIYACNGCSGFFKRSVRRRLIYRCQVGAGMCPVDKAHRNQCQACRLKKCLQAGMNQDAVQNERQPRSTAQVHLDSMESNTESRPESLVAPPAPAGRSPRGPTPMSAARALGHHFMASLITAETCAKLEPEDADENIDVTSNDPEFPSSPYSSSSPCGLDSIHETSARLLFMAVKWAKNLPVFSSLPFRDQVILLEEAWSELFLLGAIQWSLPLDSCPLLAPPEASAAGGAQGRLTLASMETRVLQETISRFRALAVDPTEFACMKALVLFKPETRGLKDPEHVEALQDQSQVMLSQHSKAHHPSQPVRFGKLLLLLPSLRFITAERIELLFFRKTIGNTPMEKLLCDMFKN
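Assay system: NR2E3–RetCOR corepressor complex. Quantity: 1.35 nM GST-NR2E3. Buffer or medium: pH 7.5 Tris-based buffer. Reagent: biotinylated RetCOR corepressor at 7 nM final. Schedule: 5 h at 4 °C. Detection: TR-FRET, emission read at 617 and 671 nm. Replicates: one well per compound, singlicate testing.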
NR2E3 ag-2 = human photoreceptor-specific nuclear receptor agonism. Q9Y5X4. CHO-S Gal4-NCOR/VP16-NR2E3 two-hybrid, luciferase. inhibition of corepressor binding, % at 3.98 µM. 360,000 compounds, 0.35% hits;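 active means inhibition above the mean of all tested compounds plus 3 SD, cut at about 70% in these data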;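 further: higher means lower luciferase signal from less NR2E3 corepressor binding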
NR2E3 ag confirm = confirmation of human NR2E3 agonists. shares compounds with NR2E3 ag-2. CHO-S mammalian two-hybrid NR2E3-NCOR, luciferase luminescence. inhibition, % at 3.98 µM. 2,300 compounds, 51% hits. AID 624378;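 active means average inhibition above a cutoff equal to the mean inhibition of all tested compounds plus one SD, cut at about 70% in these data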
GAL4-VP16 luc = reduces GAL4-VP16 reporter signal in NR2E3 counterscreen. shares compounds with NR2E3 ag-2. CHO-S GAL4-VP16 luciferase reporter, luminescence. inhibition, % at 3.98 µM. 2,300 compounds, 29% hits. AID 624379;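 active means mean inhibition above a cutoff equal to the average over all tested compounds plus one standard deviation, cut at about 70% in these data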;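 further: luciferase from a UAS reporter driven by GAL4-VP16 transactivation; higher means less reporter light so more repression of VP16 activity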
Numbers stand for hits; n = inactive; x = no result shown. Only some compounds are listed: those with a hit (about 1.5% of all), similar ones and a draw of the others.

SMILES	PG9 Ab binder	NR1D1 modulator	NR2E3 ag-1	NR2E3 ag-2	NR2E3 ag confirm	GAL4-VP16 luc
Cc1ccc(/C=C2\SC(=S)N(CCCC(=O)Nc3cccnc3)C2=O)cc1	x	x	n	91	n	90
N#Cc1c(N)nc(SCc2ccccn2)c(C#N)c1-c1cccs1	n	n	n	n	x	x
O=C(c1ccccc1)c1nn(-c2ccc(Cl)cc2)c(=O)cc1C(F)(F)F	n	n	n	108	93	n
C=CCn1c(C)cc(C(=O)COc2ccc(C)nc2[N+](=O)[O-])c1C	n	n	n	71	71	n
O=C(Nc1ccc2nn(-c3ccccc3)nc2c1)c1ccc2c(c1)OCCO2	n	n	n	n	x	x
COC(=O)c1ccc(/C=C/C(=O)OCC(=O)c2ccc[nH]2)cc1	n	n	x	n	x	x
CCn1cc(/C=C(\NC(=O)c2ccc(OC)cc2)C(=O)N2CCOCC2)c2ccccc21	n	n	n	n	x	x
C[C@H]1CN(C[C@H](Cc2ccccc2)C(=O)NCC(=O)O)CC[C@@]1(C)c1cccc(O)c1	x	n	x	x	x	x
COc1ccc(/C=C/c2cc(C(F)(F)F)[nH]c(=O)n2)cc1OC	n	n	n	n	n	n
O=C1NC(=O)C(c2ccc(F)cc2)N1 (stereo not given)	n	n	n	107	n	n
CC(=O)Nc1ccc(SCC(=O)c2cc(C)n(Cc3cccs3)c2C)cc1	n	n	n	n	n	n
Cc1cccc(Cc2cnc(N3C(=N)SC(C)C3=O)s2)c1 (stereo not given)	n	n	n	103.4	98.6	n
c1ccc(CCNc2ncnc3ccccc23)cc1	n	n	n	n	89	n
COc1ccccc1NC(=O)Cc1nn(C)c(=O)c2ccccc12	x	x	n	74	73	n
Cc1ccc(OCCNS(=O)(=O)c2ccc(N3CCCC3=O)cc2)cc1C	n	n	n	93	98	85
CC(C)C[C@H]1COc2cccc(F)c2S(=O)(=O)N1Cc1cn(CC2CCCCC2)nn1	x	n	x	x	x	x
NC(=S)NN=Cc1nccc2c(C(F)(F)F)cccc12	n	n	x	n	n	n
CN(C)c1nc(=NCc2cccs2)ss1	n	n	x	96.6	n	n
COc1ccc(NC(=O)c2cc(-c3cc(Cl)ccc3OC)n[nH]2)cc1OC	n	n	x	n	x	x
Cc1cc2n(n1)C(c1ccc3c(c1)OCO3)Nc1c(C)cccc1-2 (stereo not given)	n	n	n	n	x	x
CN(C)c1ccc(-c2ccnc3c2CC(C)(C(=O)Nc2cccc(Oc4ccccc4)c2)O3)cc1 (stereo not given)	n	n	x	n	x	x
C#CCN1CC(N(C)CCOC(=O)c2cc3ccccc3[nH]2)CS1(=O)=O (stereo not given)	x	n	x	x	x	x
CN(C(=O)c1cccc(NC(=O)Cc2cccc(NC(=O)C3CCCN(C(=O)C4CCCCC4)C3)c2)c1)C1CC1 (stereo not given)	n	n	x	n	x	x
CCOC(=O)c1cnc(-n2nc(C)cc2C)nc1NC1CCCCC1	n	n	n	93	91	n
CC(C)Cn1c(N)c(C(=O)COC(=O)c2ccc3c(c2)OCCO3)c(=O)n(C)c1=O	n	n	n	n	x	x
SMILES	PG9 Ab binder	NR1D1 modulator	NR2E3 ag-1	NR2E3 ag-2	NR2E3 ag confirm	GAL4-VP16 luc
Cc1ccc(CNC(=O)OC(C)(C)C)c(/C=C/S(=O)(=O)NCc2ccc(F)cc2)c1	x	n	x	x	x	x
O=C(C(=O)c1cc(Br)ccc1O)c1cc(Br)ccc1O	n	n	x	99	100	92
O=C(Nc1ccc(OCC(F)(F)C(F)F)c(C(F)(F)F)c1)c1ccccc1O	n	n	n	99	98	75
Cc1cc(C)n2nc(SCC(=O)c3cc(C)n(-c4cc(C)on4)c3C)nc2n1	n	n	n	92	94	81
O=c1cc(C(F)(F)F)[nH]c2ccc(C(F)(F)F)cc12	n	n	n	93	101	91
COc1ccccc1Cn1c(C)nc2ccccc21	n	n	n	n	x	x
CCOc1cc(CNCCc2ccc(S(N)(=O)=O)cc2)ccc1OCc1ccc(Cl)cc1	n	n	n	n	n	n
c1ccc(-c2nnc3n2N=C(c2ccc4ccccc4c2)CS3)nc1	x	n	x	x	x	x
Cc1ccc(-n2nnnc2-c2cnc(N3CCCC3)nc2C(F)(F)F)cc1	n	n	n	n	x	x
O=C(NCc1ccccc1F)C1C2C=CC3(CN(Cc4ccccc4)C(=O)C13)O2 (stereo not given)	x	n	x	x	x	x
Cc1cc2c(NCCc3ccccc3)ncnc2s1	n	n	n	n	90	73
OC(c1ccc(Cl)c(F)c1)c1ncc(-c2ccc(Cl)cc2)[nH]1 (stereo not given)	n	n	x	n	86	n
Cc1ccc(NS(=O)(=O)c2ccc(C(=O)N3CCN(S(=O)(=O)c4ccccc4)CC3)cc2)cc1	n	n	n	n	n	n
NC(=O)c1cc[n+](CC2=C(C(=O)O)N3C(=O)[C@H](NC(=O)C(c4ccccc4)S(=O)(=O)[O-])C3SC2)cc1 (stereo not given in full)	x	n	x	x	x	x
CC1=C(O)c2ccccc2C(=O)C1=O	n	n	x	n	85	n
CC(=O)Nc1ccc(NC(=O)CSc2nc3ccccc3nc2N2CCCCC2)cc1	n	n	n	n	x	x
Cc1ccccc1Cn1c(C)nc2ccccc21	n	n	n	n	93	82
CC(=O)c1ccn(S(=O)(=O)c2ccccc2)c1	n	n	n	n	x	x
Oc1[nH]c2ccccc2c1N=NC(=S)N1CCOCC1	x	x	n	101	75	n
C[n+]1c(/C=C/c2ccc(O)cc2)ccc2ccccc21	n	n	n	n	x	x
CC(C)(C)C(=O)Nc1ccc(Sc2ccc([N+](=O)[O-])cc2)cc1	n	n	n	n	78	n
Cn1nc(CC(=O)Nc2ccc3c(c2)OCCO3)c2ccccc2c1=O	n	n	n	98	92	73
O=C(NCc1cccnc1)c1cnc2sccn2c1=O	n	n	n	n	x	x
O=C(C1CC1)C1(C(=O)N2CCOCC2)CC(c2ccccn2)=NO1 (stereo not given)	x	n	x	x	x	x
Cc1cc(/C=N/n2cnnc2)c(C)n1-c1ccc(OCc2ccc(Cl)cc2)cc1	n	n	n	102	98	87
SMILES	PG9 Ab binder	NR1D1 modulator	NR2E3 ag-1	NR2E3 ag-2	NR2E3 ag confirm	GAL4-VP16 luc
CC(=O)S[C@@H]1CC2=CC(=O)CC[C@]2(C)[C@H]2CC[C@@]3(C)[C@@H](CC[C@@]34CCC(=O)O4)C12 (stereo not given in full)	x	n	x	x	x	x
Cc1ccnc(NC(=O)c2cc(S(=O)(=O)NCc3ccccc3)ccc2C)c1	n	n	n	n	x	x
COc1ccc(/C=C2\SC(=S)N(CCCC(=O)Nc3ccc(O)cc3)C2=O)cc1	n	n	n	73	n	n
COC(=O)[C@]12C[C@H](CC(=O)N3CCOCC3)C(=O)N(Cc3ccco3)C1=C[C@H](C(C)C)O[C@@H]2C1CC1	x	n	x	x	x	x
O=C(Cc1cccs1)Nc1cccc(-c2nc3cc4ccccc4cc3[nH]2)c1	n	n	n	n	x	x
CCOC(=O)c1sc(NC(=O)CC)nc1C	n	n	n	n	x	x
CC(=O)NC(C)C(=O)N1CCCC1C(=O)N1CCCC1C(=O)NC(C)C(=O)NC1C(=O)NC(CC(C)C)C(=O)NC2CCCCNC(=O)CCC(C(=O)NC(Cc3ccc(O)cc3)C(=O)O)NC(=O)C3CCC(=O)OCC(NC(=O)C4CCCN4C(=O)C(Cc4c[nH]c5ccccc45)NC2=O)C(=O)NC(CC(=O)OC1C)C(=O)NC(Cc1c[nH]c2ccccc12)C(=O)N3 (stereo not given)	x	n	x	x	x	x
